Data from ChEMBL document CHEMBL1144441, “Identification of a novel cardenolide (2''-oxovoruscharin) from Calotropis procera and the hemisynthesis of novel derivatives displaying potent in vitro antitumor activities and high in vivo tolerance: structure-activity relationship analyses” (J Med Chem, 2005).

Legend:
Mus musculus = assay: Maximum tolerated dose after intraperitoneal administration in mouse (period of 28 days); format: functional
Summary of the method: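 Healthy, non-tumour-bearing B6D2F1 mice given one acute intraperitoneal dose, three mice per dose group, doses 5, 10, 20, 40, 80, 120 and 160 mg/kg. Survival and body weight followed for 28 days after injection. MTD is the highest single dose causing no deaths over the period.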

A549 = assay: Concentration required for 50% growth inhibition of human A549 cancer cell lines after 3 days of culture; format: functional, cell-based; conditions: A549, 72 h
Summary of the method: (§1)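 MTT overall-growth assay on the five lines. Cells were plated for 24 h at 10 000–40 000 cells/mL, depending on cell type. Nine concentrations from 10^-9 to 10^-5 M in semilog steps were applied for 72 h. Formazan was read at 570 nm against a 630 nm reference, in sextuplicate. IC50 = concentration reducing overall growth by 50% versus untreated control.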

U373 MG = assay: Concentration required for 50% growth inhibition of human U373 cancer cell lines after 3 days of culture; format: functional, cell-based, U-373MG ATCC; conditions: 72 h; summary of the method: as §1
HCT-15 = assay: Concentration required for 50% growth inhibition of human HCT-15 cancer cell lines after 3 days of culture; format: functional, cell-based; conditions: HCT-15, 72 h; summary of the method: as §1
[1] = Concentration required for 50% growth inhibition of human Hs 683 cancer cell lines after 3 days of culture; format: functional, cell-based; conditions: 72 h; summary of the method: as §1
LoVo = assay: Concentration required for 50% growth inhibition of human LoVo cancer cell lines after 3 days of culture; format: functional, cell-based; conditions: 72 h; summary of the method: as §1
[2] = target: Sodium/potassium-transporting ATPase subunit alpha-1 (Sus scrofa, UniProt P05024); assay: In vitro inhibitory activity against porcine Na+/K+-ATPase
Summary of the method: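 Porcine cerebral cortex Na+/K+-ATPase (3 × 10-3 units), preincubated 30 min at 37 °C in 30 mM Tris-HCl pH 7.4, 5 mM MgCl2 with inhibitor (1 to 50 000 nM). ADP formation coupled via pyruvate kinase/lactate dehydrogenase, excess phosphoenolpyruvate, to NADH oxidation.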

Structure (SMILES) | MTD (Mus musculus) | IC50 (A549) | IC50 (U373 MG) | IC50 (HCT-15) | IC50 [1] | IC50 (LoVo) | IC50 [2]
C[C@@H]1C[C@@]2(N[C@H](CC(=O)c3ccccc3)CS2)C2(O)O[C@@H]3C[C@@]4(CO)[C@@H](CC[C@@H]5[C@@H]4CC[C@]4(C)[C@@H](C6=CC(=O)OC6)CC[C@]54CO)C[C@H]3O[C@@H]2O1 (some centres not stated) | 80 mg/kg | 3 nM | 34 nM | 34 nM | 4 nM | 18 nM | –
CC(=O)OC[C@]12C[C@H]3OC4(O[Si](C)(C)C)[C@@H](O[C@H](C)C[C@@]45N=C(N)CS5)O[C@@H]3C[C@@H]1CC[C@@H]1[C@@H]2CC[C@]2(C)[C@@H](C3=CC(=O)OC3)CC[C@]12CO[Si](C)(C)C (some centres not stated) | >160 mg/kg | > 10000 nM | > 10000 nM | > 10000 nM | 7920 nM | 9570 nM | > 50000 nM
C[C@@H]1C[C@@]2(N[C@H](CC(=O)c3ccccc3)CS2)C2(O)O[C@@H]3C[C@@]4(C=O)[C@@H](CC[C@@H]5[C@@H]4CC[C@]4(C)[C@@H](C6=CC(=O)OC6)CC[C@]54CO)C[C@H]3O[C@@H]2O1 (some centres not stated) | 10 mg/kg | 4 nM | 41 nM | 49 nM | 7 nM | 33 nM | –
C[C@@H]1C[C@@]2(N=C(N)CS2)C2(O[Si](C)(C)C)O[C@@H]3C[C@@]4(CO[Si](C)(C)C)[C@@H](CC[C@@H]5[C@@H]4CC[C@]4(C)[C@@H](C6=CC(=O)OC6)CC[C@]54CO)C[C@H]3O[C@@H]2O1 (some centres not stated) | >160 mg/kg | 2580 nM | 4620 nM | 3660 nM | 1110 nM | 3850 nM | 4080 nM
C[C@@H]1C[C@@]2(N[C@@H](CC(=O)c3ccccc3)CS2)C2(O)O[C@@H]3C[C@@]4(CO)[C@@H](CC[C@@H]5[C@@H]4CC[C@]4(C)[C@@H](C6=CC(=O)OC6)CC[C@]54CO)C[C@H]3O[C@@H]2O1 (some centres not stated) | 80 mg/kg | 4 nM | 38 nM | 44 nM | 4 nM | 18 nM | –
C[C@@H]1C[C@@]2(N=C(N)CS2)C2(O[Si](C)(C)C)O[C@@H]3C[C@@]4(CO[Si](C)(C)C)[C@@H](CC[C@@H]5[C@@H]4CC[C@]4(C)[C@@H](C6=CC(=O)OC6)CC[C@]54CO[Si](C)(C)C)C[C@H]3O[C@@H]2O1 (some centres not stated) | >160 mg/kg | > 10000 nM | > 10000 nM | > 10000 nM | > 10000 nM | > 10000 nM | > 50000 nM
Cc1ccc(S(=O)(=O)OC[C@]23C[C@H]4OC5(O)[C@@H](O[C@H](C)C[C@@]56N=C(N)CS6)O[C@@H]4C[C@@H]2CC[C@@H]2[C@@H]3CC[C@]3(C)[C@@H](C4=CC(=O)OC4)CC[C@]23CO)cc1 (some centres not stated) | 10 mg/kg | 2720 nM | 9960 nM | 5800 nM | 1430 nM | 1060 nM | –
C[C@@H]1C[C@@]2(N[C@H](CC(O)c3ccccc3)CS2)C2(O)O[C@@H]3C[C@@]4(CO)[C@@H](CC[C@@H]5[C@@H]4CC[C@]4(C)[C@@H](C6=CC(=O)OC6)CC[C@]54CO)C[C@H]3O[C@@H]2O1 (some centres not stated) | – | 2 nM | 28 nM | 31 nM | 3 nM | 19 nM | –
Cc1ccc(S(=O)(=O)OC[C@]23C[C@H]4OC5(O)[C@@H](O[C@H](C)C[C@@]56NC(=O)CS6)O[C@@H]4C[C@@H]2CC[C@@H]2[C@@H]3CC[C@]3(C)[C@@H](C4=CC(=O)OC4)CC[C@]23CO)cc1 (some centres not stated) | – | 48 nM | 326 nM | 382 nM | 45 nM | 89 nM | –
C[C@@H]1C[C@@]2(N=C(N)CS2)C2(O[Si](C)(C)C)O[C@@H]3C[C@@]4(CO)[C@@H](CC[C@@H]5[C@@H]4CC[C@]4(C)[C@@H](C6=CC(=O)OC6)CC[C@]54CO[Si](C)(C)C)C[C@H]3O[C@@H]2O1 (some centres not stated) | >160 mg/kg | 126 nM | 925 nM | 454 nM | 346 nM | 340 nM | 1890 nM
C[C@@H]1C[C@@]2(N=C(N)CS2)C2(O)O[C@@H]3C[C@@]4(C=O)[C@@H](CC[C@@H]5[C@@H]4CC[C@]4(C)[C@@H](C6=CC(=O)OC6)CC[C@]54CO)C[C@H]3O[C@@H]2O1 (some centres not stated) | 10 mg/kg | 9 nM | 34 nM | 27 nM | 4 nM | 5 nM | –
C[C@@H]1C[C@@]2(NCCS2)[C@]2(O)O[C@@H]3C[C@@]4(C=O)[C@@H](CC[C@@H]5[C@@H]4CC[C@]4(C)[C@@H](C6=CC(=O)OC6)CC[C@]54O)C[C@H]3O[C@@H]2O1 | 1.25 mg/kg | 5 nM | 32 nM | 27 nM | 4 nM | 17 nM | –
C[C@@H]1C[C@@]2(NC(=O)CS2)C2(O)O[C@@H]3C[C@@]4(COS(C)(=O)=O)[C@@H](CC[C@@H]5[C@@H]4CC[C@]4(C)[C@@H](C6=CC(=O)OC6)CC[C@]54CO)C[C@H]3O[C@@H]2O1 (some centres not stated) | – | 3650 nM | 7310 nM | > 10000 nM | 3420 nM | 8390 nM | –
C[C@@H]1C[C@@]2(NC(=O)CS2)C2(O[Si](C)(C)C)O[C@@H]3C[C@@]4(CO[Si](C)(C)C)[C@@H](CC[C@@H]5[C@@H]4CC[C@]4(C)[C@@H](C6=CC(=O)OC6)CC[C@]54CO[Si](C)(C)C)C[C@H]3O[C@@H]2O1 (some centres not stated) | – | 657 nM | 3720 nM | 2690 nM | 525 nM | 931 nM | –
C[C@@H]1C[C@@]2(NCCS2)C2(O)O[C@@H]3C[C@@]4(CO)[C@@H](CC[C@@H]5[C@@H]4CC[C@]4(C)[C@@H](C6=CC(=O)OC6)CC[C@]54CO)C[C@H]3O[C@@H]2O1 (some centres not stated) | 5 mg/kg | 4 nM | 31 nM | 21 nM | 3 nM | 13 nM | –
COC(=O)OC[C@]12C[C@H]3OC4(O)[C@@H](O[C@H](C)C[C@@]45N=C(N)CS5)O[C@@H]3C[C@@H]1CC[C@@H]1[C@@H]2CC[C@]2(C)[C@@H](C3=CC(=O)OC3)CC[C@]12CO (some centres not stated) | >40 mg/kg | 42 nM | 320 nM | 442 nM | 49 nM | 245 nM | –
C[C@@H]1C[C@@]2(N=C(N)CS2)C2(O)O[C@@H]3C[C@@]4(COC(=O)CCc5ccccc5)[C@@H](CC[C@@H]5[C@@H]4CC[C@]4(C)[C@@H](C6=CC(=O)OC6)CC[C@]54CO)C[C@H]3O[C@@H]2O1 (some centres not stated) | >40 mg/kg | 4730 nM | > 10000 nM | > 10000 nM | > 10000 nM | 4840 nM | –
CC(O)CCC(=O)OC[C@]12C[C@H]3OC4(O)[C@@H](O[C@H](C)C[C@@]45NC(=O)CS5)O[C@@H]3C[C@@H]1CC[C@@H]1[C@@H]2CC[C@]2(C)[C@@H](C3=CC(=O)OC3)CC[C@]12CO (some centres not stated) | >40 mg/kg | 414 nM | 1190 nM | 1500 nM | 370 nM | 1560 nM | –
C[C@@H]1C[C@@]2(N[C@@H](CC(=O)c3ccccc3)CS2)C2(O)O[C@@H]3C[C@@]4(C=O)[C@@H](CC[C@@H]5[C@@H]4CC[C@]4(C)[C@@H](C6=CC(=O)OC6)CC[C@]54CO)C[C@H]3O[C@@H]2O1 (some centres not stated) | 10 mg/kg | 18 nM | 84 nM | 92 nM | 22 nM | 100 nM | –
C[C@@H]1C[C@@]2(NC(=O)CS2)C2(O)O[C@@H]3C[C@@]4(COC(=O)CCc5ccccc5)[C@@H](CC[C@@H]5[C@@H]4CC[C@]4(C)[C@@H](C6=CC(=O)OC6)CC[C@]54CO)C[C@H]3O[C@@H]2O1 (some centres not stated) | >40 mg/kg | > 10000 nM | 4190 nM | > 10000 nM | > 10000 nM | > 10000 nM | –
C[C@@H]1C[C@@]2(NC(=O)CS2)C2(O)O[C@@H]3C[C@@]4(COC(=O)c5ccccc5)[C@@H](CC[C@@H]5[C@@H]4CC[C@]4(C)[C@@H](C6=CC(=O)OC6)CC[C@]54CO)C[C@H]3O[C@@H]2O1 (some centres not stated) | >40 mg/kg | 625 nM | 4170 nM | 3620 nM | 778 nM | 2370 nM | –
CC(=O)OC[C@]12C[C@H]3OC4(O)[C@@H](O[C@H](C)C[C@@]45NC(=O)CS5)O[C@@H]3C[C@@H]1CC[C@@H]1[C@@H]2CC[C@]2(C)[C@@H](C3=CC(=O)OC3)CC[C@]12CO (some centres not stated) | >40 mg/kg | 1860 nM | 4600 nM | 4430 nM | 2780 nM | 2770 nM | –
